Values belong to the compound of their own block, whether it stands above or below them.
Key:
[1] = Neuroprotective activity in human MC65 cells expressing C-terminal 99 amino acids from […] assessed as reduction in intracellular amyloid beta toxicity after 4 days by MTT assay; format: functional, cell-based; conditions: MC65, 96 h
Outline: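 MC65 cells from confluent cultures were plated at 4 × 10⁵ per 35 mm dish with compounds. Tetracycline was kept present (no induction) or omitted (APP-C99 induced). After 4 days, viability was read by MTT and expressed relative to plus-tetracycline controls. EC50 was calculated from concentration–response curves.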

[2] = Neuroprotective activity in rat primary cortical neurons assessed as reduction in trophic factor withdrawal after 2 days by fluorescent live-dead assay; format: functional, cell-based; conditions: cerebral cortex neuron
Outline: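 Cortical neurons from E18 rat embryos were plated at low density (1 × 10⁶ per 35 mm dish) in serum-free DMEM/F12 with N2 supplement plus compounds. After 2 days, viability was scored with a fluorescent live-dead assay as the percentage of input cells surviving. EC50 was derived from the concentration–response curves.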

[3] = system: HT-22; assay: Neuroprotective activity in mouse HT22 cells assessed as reduction in glutamate-induced oxidative stress incubated for 30 mins prior to glutamate-challenge measured after 20 hrs by MTT assay
[4] = system: Blood; assay: Drug metabolism in BALB/c mouse blood assessed as (E)-N-(2,4-dimethylphenyl)-2,2,2-trifluoro-N'-(3-hydroxybenzyli-dene)acetohydrazide retention time at 20 mg/kg, iv administered in corn oil by LC/MS/MS analysis; format: ADME, organism-based; parameters: dose 20 mg/kg, route intravenous; conditions: in vivo
Outline: (§1)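 Mice received parent at 20 mg/kg iv, and blood was sampled 20 min later. Metabolites were identified by the same ethyl acetate extraction and LC/MS/MS workflow as for microsomes, using a polar reverse-phase column. Mass shifts were assigned to biotransformations.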

[5] = system: Blood; assay: Drug metabolism in BALB/c mouse blood assessed as metabolite BM2 retention time at 20 mg/kg, iv administered in corn oil by LC/MS/MS analysis; format: ADME, organism-based; parameters: dose 20 mg/kg, route intravenous; conditions: in vivo; outline: as §1
[6] = system: Blood; assay: Drug metabolism in BALB/c mouse blood assessed as metabolite BM1 retention time at 20 mg/kg, iv administered in corn oil by LC/MS/MS analysis; format: ADME, organism-based; parameters: dose 20 mg/kg, route intravenous; conditions: in vivo; outline: as §1
[7] = system: Blood; assay: Drug metabolism in BALB/c mouse blood assessed as retention time at 20 mg/kg, iv administered in corn oil by LC/MS/MS analysis; format: ADME, organism-based; parameters: dose 20 mg/kg, route intravenous; conditions: in vivo; outline: as §1
[8] = system: Liver microsomes; assay: Drug metabolism in human liver microsomes assessed as formation of (E)-2,2,2-trifluoro-N-(4-(hydroxymethyl)-2-methylphenyl)-N'-(3-methoxybenzylidene)acetohydrazide at 5 uM by LC/MS/MS analysis; format: ADME, Microsome
Outline: (§2)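 Parent at 5 µM was incubated with human or mouse liver microsomes, then extracted with ethyl acetate at zero time or after 5 min. Extracts were separated on a C18 reverse-phase HPLC column and analysed by LC/MS/MS in positive mode over m/z 50–1000. Metabolites were characterised from EPI-scan product ion spectra and CID pathways.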

[9] = system: Liver microsomes; assay: Drug metabolism in human liver microsomes assessed as formation of (E)-N-(2,4-dimethylphenyl)-2,2,2-trifluoro-N'-(3-hydroxybenzyli-dene)acetohydrazide at 5 uM by LC/MS/MS analysis; format: ADME, Microsome; outline: as §2
[10] = system: Plasma; assay: Drug metabolism in mouse plasma assessed as formation of 2,4-dimethylhydrazine at 5 uM by LC/MS/MS analysis; format: ADME, cell-free
[11] = system: Plasma; assay: Drug metabolism in mouse plasma assessed as formation of 3-methoxy benzaldehyde at 5 uM by LC/MS/MS analysis; format: ADME, cell-free
[12] = system: Plasma; assay: Drug metabolism in mouse plasma assessed as formation of 2,4-dimethylaniline at 5 uM by LC/MS/MS analysis; format: ADME, cell-free
[13] = Drug metabolism in mouse liver microsomes assessed as formation of 3-methoxy benzaldehyde at 5 uM by LC/MS/MS analysis; format: ADME, Microsome; outline: as §2
[14] = Drug metabolism in mouse liver microsomes assessed as formation of 2,4-dimethylaniline at 5 uM by LC/MS/MS analysis; format: ADME, Microsome; outline: as §2
[15] = Drug metabolism in mouse liver microsomes assessed as formation of 2,4-dimethylhydrazine at 5 uM by LC/MS/MS analysis; format: ADME, Microsome; outline: as §2
[16] = system: Liver microsomes; assay: Drug metabolism in human liver microsomes assessed as formation of 3-methoxy benzaldehyde at 5 uM by LC/MS/MS analysis; format: ADME, Microsome; outline: as §2
[17] = system: Liver microsomes; assay: Drug metabolism in human liver microsomes assessed as formation of 2,4-dimethylhydrazine at 5 uM by LC/MS/MS analysis; format: ADME, Microsome; outline: as §2
[18] = system: Liver microsomes; assay: Drug metabolism in human liver microsomes assessed as formation of 2,4-dimethylaniline at 5 uM by LC/MS/MS analysis; format: ADME, Microsome; outline: as §2
[19] = Drug metabolism in mouse liver microsomes assessed as metabolite M4 retention time at 5 uM by LC/MS/MS analysis; format: ADME, Microsome; outline: as §2
[20] = Drug metabolism in mouse liver microsomes assessed as metabolite M5 retention time at 5 uM by LC/MS/MS analysis; format: ADME, Microsome; outline: as §2
[21] = Drug metabolism in mouse liver microsomes assessed as (E)-2,2,2-trifluoro-N-(4-(hydroxymethyl)-2-methylphenyl)-N'-(3-methoxybenzylidene)acetohydrazide retention time at 5 uM by LC/MS/MS analysis; format: ADME, Microsome; outline: as §2
[22] = Drug metabolism in mouse liver microsomes assessed as (E)-N'-(3,4-dihydroxybenzylidene)-N-(2,4-dimethylphenyl)-2,2,2-trifluoroacetohydrazide retention time at 5 uM by LC/MS/MS analysis; format: ADME, Microsome; outline: as §2
[23] = Drug metabolism in mouse liver microsomes assessed as (E)-N-(2,4-dimethylphenyl)-2,2,2-trifluoro-N'-(3-hydroxybenzyli-dene)acetohydrazide retention time at 5 uM by LC/MS/MS analysis; format: ADME, Microsome; outline: as §2
[24] = system: Liver microsomes; assay: Drug metabolism in human liver microsomes assessed as retention time at 5 uM by LC/MS/MS analysis; format: ADME, Microsome; outline: as §2
[25] = Drug metabolism in mouse liver microsomes assessed as retention time at 5 uM by LC/MS/MS analysis; format: ADME, Microsome; outline: as §2
[26] = Half life in human liver microsomes at 5 uM by LC/MS/MS analysis in presence of NADPH; format: ADME, Microsome
Outline: (§3)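 Test compound at 5 µM was incubated at 37 °C with 0.5 mg/mL liver microsomes (human or mouse) in 5 mM phosphate buffer, pH 7.3, with or without 1 mM NADPH. Heat-inactivated microsomes (98 °C, 10 min) served as controls. At 0.1, 2, 5, 10 and 20 min, reactions were stopped with three volumes of ethyl acetate and centrifuged. Parent disappearance in the supernatant was followed by LC/MS/MS.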

[27] = Half life in mouse liver microsomes at 5 uM by LC/MS/MS analysis in presence of NADPH; format: ADME, Microsome; outline: as §3
[28] = Half life in BALB/c mouse blood at 20 mg/kg, orally administered in corn oil by LC/MS/MS analysis; conditions: po
[29] = Half life in BALB/c mouse brain at 20 mg/kg, orally administered in corn oil by LC/MS/MS analysis; conditions: po

EC50 [2]: 0.012 µM
Compound: Cc1ccc(N(/N=C/c2cccc(O)c2)C(=O)C(F)(F)F)c(C)c1
EC50 [1]: 0.078 µM
EC50 [3]: 0.185 µM

EC50 [2]: 0.033 µM
Retention_time [4]: 8.04 min
Retention_time [5]: 5.54 min
Retention_time [6]: 5.35 min
Retention_time [7]: 9.27 min
Drug metabolism [8]: Active
Drug metabolism [9]: Active
Drug metabolism [10]: Not Active
Drug metabolism [11]: Not Active
Drug metabolism [12]: Not Active
Drug metabolism [13]: Not Active
Drug metabolism [14]: Not Active
Drug metabolism [15]: Not Active
Drug metabolism [16]: Not Active
Drug metabolism [17]: Not Active
Drug metabolism [18]: Not Active
Retention_time [19]: 5.96 min
Retention_time [20]: 6.82 min
Retention_time [21]: 7.86 min
Retention_time [22]: 7.6 min
Retention_time [23]: 8.36 min
Retention_time [24]: 10.97 min
Retention_time [25]: 9.49 min
half-life at 5 µM [26]: 4.5 min
half-life at 5 µM [27]: < 4 min
half-life [28]: 2.5 h
half-life [29]: 2.5 h
Compound: COc1cccc(/C=N/N(C(=O)C(F)(F)F)c2ccc(C)cc2C)c1 [J147]
EC50 [1]: 0.011 µM
EC50 [3]: 0.02 µM

EC50 [2]: 0.031 µM
Compound: Cc1ccc(N(/N=C/c2ccc(O)c(O)c2)C(=O)C(F)(F)F)c(C)c1
EC50 [1]: 0.034 µM
EC50 [3]: 1 µM

EC50 [2]: 0.32 µM
Compound: COc1cccc(/C=N/N(C(=O)C(F)(F)F)c2ccc(CO)cc2C)c1
EC50 [1]: 0.092 µM
EC50 [3]: 0.18 µM
